Assay results reported in ChEMBL document CHEMBL1133715, “Dual function glutamate-related ligands: discovery of a novel, potent inhibitor of glutamate carboxypeptidase II possessing mGluR3 agonist activity” (J Med Chem, 2000).
Values joined by “and” are separate entries in the source; they are usually repeats but may differ in a detail not shown here. Identical values can stand only once. Active and inactive are the calls of the source. No cut-off for these calls is given here.

Experiments:
[1] = tested on: CHO; assay: Inhibitory activity against N-acetyl-L-aspartyl-L-glutamate (NAAG) peptidase of rat stably expressed in CHO cells at 100 uM; type: cell-based
[2] = tested on: CHO; assay: Inhibitory activity against N-acetyl-L-aspartyl-L-glutamate (NAAG) peptidase of rat stably expressed in CHO cells at 100 uM; NA=no activity; type: cell-based
[3] = target: Metabotropic glutamate receptor 3 (Homo sapiens, UniProt Q14832); assay: Agonist potency against cloned Metabotropic glutamate receptor 3; type: functional
How it was run: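 mGluR3 activity was measured on a chimeric mGluR3/1a receptor, which carries mGluR3 pharmacology but couples to phospholipase C. Agonist response was read as accumulation of inositol phosphates.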

Metabotropic glutamate receptor 3, sequence (Q14832 whole entry): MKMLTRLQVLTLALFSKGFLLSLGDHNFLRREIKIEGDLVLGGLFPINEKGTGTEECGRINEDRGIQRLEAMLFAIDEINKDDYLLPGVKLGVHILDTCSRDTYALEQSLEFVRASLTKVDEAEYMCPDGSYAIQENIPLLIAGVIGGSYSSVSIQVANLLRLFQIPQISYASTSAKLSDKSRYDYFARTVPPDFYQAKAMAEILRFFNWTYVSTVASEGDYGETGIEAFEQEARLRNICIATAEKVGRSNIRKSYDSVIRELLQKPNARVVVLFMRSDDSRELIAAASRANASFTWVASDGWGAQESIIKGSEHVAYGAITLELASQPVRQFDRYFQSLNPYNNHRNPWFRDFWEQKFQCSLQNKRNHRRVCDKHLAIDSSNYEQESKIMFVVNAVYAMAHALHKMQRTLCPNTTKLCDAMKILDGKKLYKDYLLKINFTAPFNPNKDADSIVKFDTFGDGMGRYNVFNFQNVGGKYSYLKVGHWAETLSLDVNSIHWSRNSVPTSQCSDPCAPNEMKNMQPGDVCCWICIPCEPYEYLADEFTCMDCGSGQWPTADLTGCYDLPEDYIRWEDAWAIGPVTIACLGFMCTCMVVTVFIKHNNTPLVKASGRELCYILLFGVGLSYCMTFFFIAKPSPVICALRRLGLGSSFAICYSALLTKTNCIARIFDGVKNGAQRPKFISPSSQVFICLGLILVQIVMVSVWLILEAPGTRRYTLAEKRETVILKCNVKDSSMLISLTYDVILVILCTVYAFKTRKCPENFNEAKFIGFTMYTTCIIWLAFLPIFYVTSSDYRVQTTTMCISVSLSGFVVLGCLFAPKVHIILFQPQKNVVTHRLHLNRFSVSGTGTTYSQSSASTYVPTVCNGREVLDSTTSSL

| EC50 [3] | Compound | inhibition [1] | inhibition [2] |
| --- | --- | --- | --- |
| – | O=C(O)CCC(=O)CC(CCC(=O)O)C(=O)O (stereo unspecified) | 35% | – |
| > 300 µM | O=C(O)CCC(CC(=O)CC(CCC(=O)O)C(=O)O)C(=O)O (stereo unspecified) | – | inactive |
| 39 µM and 45 µM and 51 µM | O=C(O)CCC(CP(=O)(O)CC(CCC(=O)O)C(=O)O)C(=O)O (stereo unspecified) | 21.7% and 6.9% and 22.3% | – |
| 33 µM | O=C(O)CC[C@H](CP(=O)(O)C[C@H](CCC(=O)O)C(=O)O)C(=O)O | – | – |
